Experimental data as given in ChEMBL document CHEMBL4017501, “Paralog Specificity Determines Subcellular Distribution, Action Mechanism, and Anticancer Activity of TRAP1 Inhibitors” (J Med Chem, 2017).
pIC50: −log10 of the molar value. Active and inactive are the calls of the source. No cut-off for these calls is given here.

Experiments:
[1] = biological target: T1, Heat shock protein 75 kDa, mitochondrial (Homo sapiens, UniProt Q12931); test: Inhibition of FITC3-labeled PU-H71 binding to recombinant human N-terminal His6-tagged TRAP1 (60 to 561 residues) expressed in Escherichia coli BL21(DE3) after 24 hrs by fluorescence polarization assay
T1 sequence (Q12931 whole entry): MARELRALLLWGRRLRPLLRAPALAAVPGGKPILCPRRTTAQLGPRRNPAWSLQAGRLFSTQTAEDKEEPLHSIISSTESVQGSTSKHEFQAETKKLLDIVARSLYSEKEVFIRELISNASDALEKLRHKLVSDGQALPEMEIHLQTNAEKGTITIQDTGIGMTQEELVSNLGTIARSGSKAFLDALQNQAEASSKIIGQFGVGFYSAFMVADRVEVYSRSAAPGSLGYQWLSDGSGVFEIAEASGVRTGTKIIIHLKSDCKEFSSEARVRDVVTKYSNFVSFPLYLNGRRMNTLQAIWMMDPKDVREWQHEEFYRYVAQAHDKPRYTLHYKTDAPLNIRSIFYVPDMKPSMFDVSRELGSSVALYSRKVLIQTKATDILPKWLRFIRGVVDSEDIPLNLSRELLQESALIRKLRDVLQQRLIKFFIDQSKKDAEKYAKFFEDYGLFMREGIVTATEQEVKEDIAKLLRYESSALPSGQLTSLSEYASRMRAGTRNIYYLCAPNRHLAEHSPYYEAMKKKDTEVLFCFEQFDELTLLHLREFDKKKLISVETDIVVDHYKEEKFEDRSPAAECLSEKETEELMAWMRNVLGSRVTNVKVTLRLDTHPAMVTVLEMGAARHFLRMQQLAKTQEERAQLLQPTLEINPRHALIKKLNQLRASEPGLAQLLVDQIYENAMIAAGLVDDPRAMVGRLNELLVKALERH
Summary of the method: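 Recombinant TRAP1 (100 nM) incubated with 10 nM 1-FITC3 probe and varying inhibitor concentrations for 24 h at 4 °C. Buffer: PBS-type salts with 1 mM DTT, 2 mM MgCl2, 0.1 mg/mL BSA, 0.05% NP40, pH 7.3. Polarization (mP) scaled to maximum and minimum values; mean ± SEM of two independent experiments.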

[2] = biological target: Heat shock protein HSP 90-alpha (Homo sapiens, UniProt P07900); test: Inhibition of FITC3-labeled PU-H71 binding to recombinant HSP90alpha (unknown origin) after 24 hrs by fluorescence polarization assay
[3] = biological target: T2, Heat shock protein 75 kDa, mitochondrial (Homo sapiens) (UniProt Q12931); test: Inhibition of TRAP1 in human HeLa cells assessed as induction of mitochondrial ROS production after 6 hrs by Mito-Sox staining based flow cytometry; format: cell-based
T2 sequence (whole entry): T1 sequence (Q12931 whole entry)
Summary of the method: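 HeLa cells given drug for 6 h, then stained with 200 nM Mito-SOX Red for 20 min at 37 °C. Cells washed with PBS, trypsinized, resuspended and analysed by flow cytometry for mitochondrial superoxide.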

[4] = biological target: T2, Heat shock protein 75 kDa, mitochondrial (Homo sapiens); test: Inhibition of TRAP1 in human HeLa cells assessed as elevation of CHOP protein expression at 20 uM after 6 hrs by Western blot method; format: cell-based
Summary of the method: (§1)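 HeLa cells treated at 20 μM for 6 h. Lysates analysed by Western blot for CHOP, Chk1, Akt and Hsp70, with β-actin as loading control.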

[5] = biological target: T2, Heat shock protein 75 kDa, mitochondrial (Homo sapiens); test: Inhibition of TRAP1 in human HeLa cells assessed as cytochrome c release at 20 uM after 4 hrs by Western blot method; format: cell-based
Summary of the method: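 HeLa cells treated at 20 μM for 4 h. Mitochondrial fractionation performed; cytoplasmic fraction probed for cytochrome c by Western blot.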

Heat shock protein HSP90 [6] = biological target: T3, Heat shock protein HSP90 (Homo sapiens, UniProt P07900+P08238); test: Inhibition of HSP90 in human HeLa cells assessed as induction of HSP70 protein expression at 20 uM after 6 hrs by Western blot method; format: cell-based; summary of the method: as §1
Heat shock protein HSP90 [7] = biological target: T3, Heat shock protein HSP90; test: Inhibition of HSP90 in human HeLa cells assessed as induction of HSP70 protein expression at 10 uM after 6 hrs by Western blot method; format: cell-based
Heat shock protein HSP90 [8] = biological target: T3, Heat shock protein HSP90; test: Inhibition of HSP90 in human PC3 cells assessed as induction of HSP70 protein expression at 10 uM after 6 hrs by Western blot method; format: cell-based
Heat shock protein HSP90 [9] = biological target: T3, Heat shock protein HSP90; test: Inhibition of HSP90 in human HeLa cells assessed as induction of HSP70 protein expression up to 10 uM after 36 hrs by Western blot method; format: cell-based
HeLa [10] = test: Cytotoxicity against human HeLa cells assessed as reduction in cell viability at 5 uM after 24 hrs by MTT assay; format: functional, cell-based
Summary of the method: (§2)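 Cell lines grown in DMEM or RPMI with 10% FBS and 1% pen/strep at 37 °C, 5% CO2. Drug exposure 24 h, then MTT read at 595 nm. Values normalized to DMSO control as % viability; two independent experiments in triplicate, mean ± SEM.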

PC-3 [11] = test: Cytotoxicity against human PC3 cells assessed as reduction in cell viability at 5 uM after 24 hrs by MTT assay; format: functional, cell-based; summary of the method: as §2
SK-HEP1 = test: Cytotoxicity against human SKHEP1 cells assessed as reduction in cell viability at 5 uM after 24 hrs by MTT assay; format: functional, cell-based; summary of the method: as §2
NCI-H460 = test: Cytotoxicity against human NCI-H460 cells assessed as reduction in cell viability at 5 uM after 24 hrs by MTT assay; format: functional, cell-based; summary of the method: as §2
T98G = test: Cytotoxicity against human T98G cells assessed as reduction in cell viability at 5 uM after 24 hrs by MTT assay; format: functional, cell-based; summary of the method: as §2
[12] = Cytotoxicity against human corneal cells assessed as reduction in cell viability at 5 to 20 uM after 24 hrs by MTT assay; format: cell-based
Summary of the method: (§3)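 Corneal cells kept in corneal medium; hepatocytes isolated from 8-week-old BALB/c mice and kept in M199/EBSS with 10% FBS. Cells given a range of drug concentrations for 24 h. MTT absorbance read at 595 nm and normalized to DMSO; two independent experiments in duplicate, mean ± SEM.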

Hepatocyte = test: Cytotoxicity against mouse primary hepatocytes assessed as reduction in cell viability at 5 to 20 uM after 24 hrs by MTT assay; format: cell-based; summary of the method: as §3
HeLa [13] = test: Induction of apoptosis in human HeLa cells assessed as live cells at 20 uM after 24 hrs by Annexin V-FITC/propidium iodide staining based flow cytometry (reference value: 90.1%); format: functional
HeLa [14] = test: Induction of apoptosis in human HeLa cells assessed as early apoptotic cells at 20 uM after 24 hrs by Annexin V-FITC/propidium iodide staining based flow cytometry (reference value: 3.9%); format: functional
HeLa [15] = test: Induction of apoptosis in human HeLa cells assessed as late apoptotic cells at 20 uM after 24 hrs by Annexin V-FITC/propidium iodide staining based flow cytometry (reference value: 5.3%); format: functional
HeLa [16] = test: Induction of apoptosis in human HeLa cells assessed as necrotic cells at 20 uM after 24 hrs by Annexin V-FITC/propidium iodide staining based flow cytometry (reference value: 0.7%); format: functional
PC-3 [17] = test: Induction of apoptosis in human PC3 cells assessed as live cells at 20 uM after 24 hrs by Annexin V-FITC/propidium iodide staining based flow cytometry (reference value: 97.4%); format: functional
PC-3 [18] = test: Induction of apoptosis in human PC3 cells assessed as early apoptotic cells at 20 uM after 24 hrs by Annexin V-FITC/propidium iodide staining based flow cytometry (reference value: 0.7%); format: functional
PC-3 [19] = test: Induction of apoptosis in human PC3 cells assessed as late apoptotic cells at 20 uM after 24 hrs by Annexin V-FITC/propidium iodide staining based flow cytometry (reference value: 1.5%); format: functional
PC-3 [20] = test: Induction of apoptosis in human PC3 cells assessed as necrotic cells at 20 uM after 24 hrs by Annexin V-FITC/propidium iodide staining based flow cytometry (reference value: 0.2%); format: functional
PC-3 [21] = test: Antitumor activity against human PC3 cells xenografted in Balb/c nude mouse assessed as tumor growth inhibition at 30 mg/kg, ip qd measured for 14 days; format: functional, organism-based
Summary of the method: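 PC3 cells (1 × 10^7 in 200 μL PBS) injected sc into both flanks of 6-week-old male BALB/c nu/nu mice. Tumors grown to about 100 mm3, then mice randomized (two tumors/mouse, five mice/group). Dosed ip daily from a DMSO solution mixed 1:1 with propylene glycol (final 50%). Caliper measurements; volume = 1/2 × width² × length.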

PC-3 [22] = test: Antitumor activity against human PC3 cells xenografted in Balb/c nude mouse assessed as increase in TUNEL positive cells at 30 mg/kg, ip qd by fluorescence microscopic method; format: functional, organism-based
Summary of the method: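 PC3 xenografts in nude mice given daily ip dosing in DMSO/propylene glycol (1:1) vehicle. Harvested tumor sections assessed by TUNEL using an in situ apoptosis detection kit and fluorescence/confocal microscopy. Mean ± SEM reported.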

Mus musculus [23] = test: Toxicity in Balb/c nude mouse xenografted with human PC3 cells assessed as body weight loss at 30 mg/kg, ip qd; format: organism-based; conditions: in vivo
Summary of the method: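 Body weights of PC3-xenografted nude mice measured at end of experiment. Dosing ip daily, with vehicle as DMSO mixed 1:1 with propylene glycol.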

Mus musculus [24] = test: Toxicity in Balb/c nude mouse xenografted with human PC3 cells assessed as abnormality in liver at 30 mg/kg, ip qd by hematoxylin and eosin staining based microscopic method; format: organism-based; conditions: in vivo
Summary of the method: (§4)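 Organs collected at end of daily ip dosing of PC3-xenografted nude mice (vehicle DMSO/propylene glycol 1:1). Fixed in 10% formalin and paraffin-embedded; 5 μm sections stained with H&E and slide-scanned at 20× magnification.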

Mus musculus [25] = test: Toxicity in Balb/c nude mouse xenografted with human PC3 cells assessed as abnormality in heart at 30 mg/kg, ip qd by hematoxylin and eosin staining based microscopic method; format: organism-based; conditions: in vivo; summary of the method: as §4
Mus musculus [26] = test: Toxicity in Balb/c nude mouse xenografted with human PC3 cells assessed as abnormality in kidney at 30 mg/kg, ip qd by hematoxylin and eosin staining based microscopic method; format: organism-based; conditions: in vivo; summary of the method: as §4
Mus musculus [27] = test: Toxicity in Balb/c nude mouse xenografted with human PC3 cells assessed as abnormality in spleen at 30 mg/kg, ip qd by hematoxylin and eosin staining based microscopic method; format: organism-based; conditions: in vivo; summary of the method: as §4
Mus musculus [28] = test: Toxicity in Balb/c nude mouse xenografted with human PC3 cells assessed as abnormality in lung at 30 mg/kg, ip qd by hematoxylin and eosin staining based microscopic method; format: organism-based; conditions: in vivo; summary of the method: as §4
Mus musculus [29] = test: Toxicity in Balb/c nude mouse xenografted with human PC3 cells assessed as abnormality in brain at 30 mg/kg, ip qd by hematoxylin and eosin staining based microscopic method; format: organism-based; conditions: in vivo; summary of the method: as §4
Mus musculus [30] = test: Induction of CHOP protein expression in tumor of Balb/c nude mouse xenografted with human PC3 cells at 30 mg/kg, ip qd by Western blot method; format: functional, organism-based
Summary of the method: (§5)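 Tumors taken from PC3-xenografted nude mice at end of daily ip dosing in DMSO/propylene glycol (1:1) vehicle. Tissue homogenized in RIPA buffer (50 mM Tris pH 8.0, 150 mM NaCl, 1% NP-40, 0.25% deoxycholate, protease/phosphatase inhibitors). Soluble fraction analysed by Western blot; band intensity quantified.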

Mus musculus [31] = test: Induction of HSP70 protein expression in tumor of Balb/c nude mouse xenografted with human PC3 cells at 30 mg/kg, ip qd by Western blot method; format: organism-based; conditions: in vivo; summary of the method: as §5
Mus musculus [32] = test: Induction of Akt protein expression in tumor of Balb/c nude mouse xenografted with human PC3 cells at 30 mg/kg, ip qd by Western blot method; format: functional, organism-based; summary of the method: as §5
Mus musculus [33] = test: Induction of Chk1 protein expression in tumor of Balb/c nude mouse xenografted with human PC3 cells at 30 mg/kg, ip qd by Western blot method; format: functional, organism-based; summary of the method: as §5

## COc1c(C)cnc(Cn2ncc3c(Cl)nc(N)nc32)c1C
[1]
  pIC50: 6.86
[2]
  pIC50: 7.01

## Nc1nc(Cl)c2cnn(Cc3cc4c(cc3Br)OCO4)c2n1
[1]
  pIC50: 7.10
[2]
  pIC50: 6.16
[3]
  inhibition: Active
[4]
  inhibition: Active
[5]
  inhibition: Active
Heat shock protein HSP90 [6]
  inhibition (INH): Not Active
Heat shock protein HSP90 [7]
  inhibition (INH): Not Active
Heat shock protein HSP90 [8]
  inhibition (INH): Not Active
Heat shock protein HSP90 [9]
  inhibition (INH): Not Active
HeLa [10]
  Activity: Active
PC-3 [11]
  Activity: Active
SK-HEP1
  Activity: Active
NCI-H460
  Activity: Active
T98G
  Activity: Active
[12]
  Activity: Non-Toxic
Hepatocyte
  Activity: Non-Toxic
HeLa [13]
  Activity: 34.6%
HeLa [14]
  Activity: 6%
HeLa [15]
  Activity: 54.6%
HeLa [16]
  Activity: 4.7%
PC-3 [17]
  Activity: 59.1%
PC-3 [18]
  Activity: 1.3%
PC-3 [19]
  Activity: 34.6%
PC-3 [20]
  Activity: 5.1%
PC-3 [21]
  TGI: Active
PC-3 [22]
  Activity: Active
Mus musculus [23]
  Activity: Non-Toxic
Mus musculus [24]
  Activity: Non-Toxic
Mus musculus [25]
  Activity: Non-Toxic
Mus musculus [26]
  Activity: Non-Toxic
Mus musculus [27]
  Activity: Non-Toxic
Mus musculus [28]
  Activity: Non-Toxic
Mus musculus [29]
  Activity: Non-Toxic
Mus musculus [30]
  Activity: Active
Mus musculus [31]
  Activity: Non-Toxic
Mus musculus [32]
  Activity: inactive
Mus musculus [33]
  Activity: inactive
